Laboratory results from publication PMC7758886 (ACS Omega, 2020).
Blank lines part the entries; values can stand above or below the compound they belong to.

Tests used:
[1] = target: Carausius morosus allatostatin-C receptor with C-terminal EYFP (CmorAlstRC-EYFP) (Carausius morosus); assay: FRET or BRET
[2] = target: CmorAlstRC ΔN-term mutant (Carausius morosus)
CXCR4 = assay: FRET-based Gαi2 activation, 96-well plate, CXCR4; assay type: cell-based; settings: HEK293, Gαi2 FRET sensor, ± SD, three to four independent plate reader experiments
[3] = system: endogenous β-AR (HEK293 cells); assay: Single-cell FRET microscopy of isoprenaline-stimulated cAMP production; assay type: cell-based; settings: 3 nM isoprenaline, continuous
Summary of the method: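 HEK293 cells co-transfected (Effectene) with receptor and Epac-SH187 cAMP FRET sensor; medium changed 16 h post-transfection, reseeded on PLL-coated coverslips, imaged 36–48 h post-transfection. One cell per coverslip, continuously perfused with FRET buffer (HEPES, pH 7.35) and/or ligand. FRET = corrected YFP/CFP ratio, normalized to baseline; cAMP rise lowers FRET. Traces averaged over eight cells from 3 days.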

[4] = system: β1 adrenergic receptor (β1AR); assay: Epac-S^H187 FRET cAMP production; assay type: cell-based; settings: HEK293, Epac-S^H187 sensor; at least three individual experiments
[5] = system: α1A adrenergic receptor (α1AAR); assay: FRET-based Gαq activation, α1A adrenergic receptor; assay type: cell-based; settings: HEK293, 96-well

Compound: human Gαi2-ECFP (from UniProt P04899 1-355) (natural protein)
pEC50 of AST-C for the FRET change between CmorAlstRC-EYFP and Gαi2-ECFP [1]: 8.84
tau of association (apparent, with 1 μM AST-C) [1]: 227 ms
tau of dissociation (apparent, wash-off of 1 μM AST-C) [1]: 3.8 s

pEC50 of Gαi2 FRET sensor activation by DmelASTC, ΔN-term mutant, 96-well plates [2]: 8.47
Compound: Drosophila melanogaster pGlu AST-C peptide (DmelASTC)

pEC50, Gαi2 activation (CXCR4): 9.49 ± 0.1
Compound: CXCL12: agonist of CXCR4, positive control for Gαi2 activation

Compound: CC(C)NCC(O)c1ccc(O)c(O)c1 (centres unmarked) [Iso, isoprenaline]
FRET response, cAMP production [3]: sharp decrease in FRET

Compound: NC[C@H](O)c1ccc(O)c(O)c1 [NE, Norepinephrine]
change in FRET signal (cAMP production) [4]: decreased the FRET response (increased the cAMP level) in a NE concentration-dependent manner
Gαq FRET sensor activation [5]: induced a concentration-dependent FRET decrease in the Gαq sensor
